From ChEMBL document CHEMBL2074217, “Differences in the transport of the antiepileptic drugs phenytoin, levetiracetam and carbamazepine by human and mouse P-glycoprotein” (Neuropharmacology, 2006)

Assays:
Assay type in all cases: functional, cell-based
[1] = molecular target: ATP-binding cassette sub-family C member 2 (Homo sapiens, UniProt Q92887); experiment: TP_TRANSPORTER: transcellular transport in MRP2-expressing MDCKII cells; conditions: dog, mdck-ii
Outline: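 Directional transcellular transport was measured across polarized MDCKII monolayers transfected with human MRP2 cDNA and compared with wildtype MDCKII cells. Vinblastine served as the reference MRP2 substrate. The read-out was the transport ratio (TR).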

[2] = molecular target: T1, ATP-dependent translocase ABCB1 (Mus musculus, UniProt P21447); experiment: TP_TRANSPORTER: transcellular transport in mdr1a-expressing LLC-PK1 cells; conditions: pig
T1 sequence (P21447 whole entry): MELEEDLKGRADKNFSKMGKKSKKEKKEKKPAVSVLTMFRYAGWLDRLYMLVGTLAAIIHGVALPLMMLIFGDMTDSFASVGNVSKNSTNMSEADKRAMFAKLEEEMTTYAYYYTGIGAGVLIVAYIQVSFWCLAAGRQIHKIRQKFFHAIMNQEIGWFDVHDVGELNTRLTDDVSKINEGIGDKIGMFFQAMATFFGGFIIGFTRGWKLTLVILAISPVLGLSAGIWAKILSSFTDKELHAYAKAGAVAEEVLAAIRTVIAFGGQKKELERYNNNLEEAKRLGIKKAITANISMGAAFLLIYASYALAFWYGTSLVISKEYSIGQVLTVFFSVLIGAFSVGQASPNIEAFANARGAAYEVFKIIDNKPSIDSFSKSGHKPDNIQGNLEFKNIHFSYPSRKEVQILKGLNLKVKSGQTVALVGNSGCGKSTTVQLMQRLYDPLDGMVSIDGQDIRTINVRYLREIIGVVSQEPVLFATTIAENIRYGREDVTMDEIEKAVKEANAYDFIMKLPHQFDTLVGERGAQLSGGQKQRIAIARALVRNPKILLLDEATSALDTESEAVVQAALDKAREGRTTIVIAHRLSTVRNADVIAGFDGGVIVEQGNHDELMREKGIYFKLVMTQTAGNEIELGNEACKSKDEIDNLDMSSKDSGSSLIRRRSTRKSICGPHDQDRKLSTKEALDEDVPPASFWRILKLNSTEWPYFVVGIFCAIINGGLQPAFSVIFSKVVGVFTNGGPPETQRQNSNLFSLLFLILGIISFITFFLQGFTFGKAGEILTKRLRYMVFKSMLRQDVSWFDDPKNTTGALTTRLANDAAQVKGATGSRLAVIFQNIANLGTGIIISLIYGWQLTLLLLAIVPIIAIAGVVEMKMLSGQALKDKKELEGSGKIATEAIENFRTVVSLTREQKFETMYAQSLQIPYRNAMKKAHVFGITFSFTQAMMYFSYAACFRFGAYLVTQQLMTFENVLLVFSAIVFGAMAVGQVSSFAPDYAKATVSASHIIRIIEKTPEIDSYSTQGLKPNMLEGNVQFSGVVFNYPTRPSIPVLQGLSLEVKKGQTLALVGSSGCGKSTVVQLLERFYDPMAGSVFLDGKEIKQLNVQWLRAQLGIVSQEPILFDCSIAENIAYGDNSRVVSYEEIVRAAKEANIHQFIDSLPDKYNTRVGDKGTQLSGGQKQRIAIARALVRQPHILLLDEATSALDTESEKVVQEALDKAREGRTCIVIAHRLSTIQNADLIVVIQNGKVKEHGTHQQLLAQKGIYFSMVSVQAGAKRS
Outline: (§1)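 Polarized monolayers of LLC-PK1 pig kidney cells transfected with human MDR1, mouse mdr1a or mouse mdr1b cDNA, paired with wildtype LLC-PK1 monolayers. Directional transport across the monolayer was expressed as a transport ratio. The Pgp inhibitor PSC833 was used to test whether transport was Pgp-specific. Cyclosporin A served as the positive-control Pgp substrate.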

[3] = molecular target: T2, ATP-dependent translocase ABCB1 (Homo sapiens, UniProt P08183); experiment: TP_TRANSPORTER: transcellular transport in MDR1-expressing LLC-PK1 cells; conditions: pig; outline: as §1
[4] = molecular target: ATP-dependent translocase ABCB1 (Mus musculus, UniProt P06795); experiment: TP_TRANSPORTER: transcellular transport in mdr1b-expressing LLC-PK1 cells; conditions: pig; outline: as §1
Sequence of ATP-dependent translocase ABCB1 (Mus musculus, UniProt P06795) (P06795 whole entry): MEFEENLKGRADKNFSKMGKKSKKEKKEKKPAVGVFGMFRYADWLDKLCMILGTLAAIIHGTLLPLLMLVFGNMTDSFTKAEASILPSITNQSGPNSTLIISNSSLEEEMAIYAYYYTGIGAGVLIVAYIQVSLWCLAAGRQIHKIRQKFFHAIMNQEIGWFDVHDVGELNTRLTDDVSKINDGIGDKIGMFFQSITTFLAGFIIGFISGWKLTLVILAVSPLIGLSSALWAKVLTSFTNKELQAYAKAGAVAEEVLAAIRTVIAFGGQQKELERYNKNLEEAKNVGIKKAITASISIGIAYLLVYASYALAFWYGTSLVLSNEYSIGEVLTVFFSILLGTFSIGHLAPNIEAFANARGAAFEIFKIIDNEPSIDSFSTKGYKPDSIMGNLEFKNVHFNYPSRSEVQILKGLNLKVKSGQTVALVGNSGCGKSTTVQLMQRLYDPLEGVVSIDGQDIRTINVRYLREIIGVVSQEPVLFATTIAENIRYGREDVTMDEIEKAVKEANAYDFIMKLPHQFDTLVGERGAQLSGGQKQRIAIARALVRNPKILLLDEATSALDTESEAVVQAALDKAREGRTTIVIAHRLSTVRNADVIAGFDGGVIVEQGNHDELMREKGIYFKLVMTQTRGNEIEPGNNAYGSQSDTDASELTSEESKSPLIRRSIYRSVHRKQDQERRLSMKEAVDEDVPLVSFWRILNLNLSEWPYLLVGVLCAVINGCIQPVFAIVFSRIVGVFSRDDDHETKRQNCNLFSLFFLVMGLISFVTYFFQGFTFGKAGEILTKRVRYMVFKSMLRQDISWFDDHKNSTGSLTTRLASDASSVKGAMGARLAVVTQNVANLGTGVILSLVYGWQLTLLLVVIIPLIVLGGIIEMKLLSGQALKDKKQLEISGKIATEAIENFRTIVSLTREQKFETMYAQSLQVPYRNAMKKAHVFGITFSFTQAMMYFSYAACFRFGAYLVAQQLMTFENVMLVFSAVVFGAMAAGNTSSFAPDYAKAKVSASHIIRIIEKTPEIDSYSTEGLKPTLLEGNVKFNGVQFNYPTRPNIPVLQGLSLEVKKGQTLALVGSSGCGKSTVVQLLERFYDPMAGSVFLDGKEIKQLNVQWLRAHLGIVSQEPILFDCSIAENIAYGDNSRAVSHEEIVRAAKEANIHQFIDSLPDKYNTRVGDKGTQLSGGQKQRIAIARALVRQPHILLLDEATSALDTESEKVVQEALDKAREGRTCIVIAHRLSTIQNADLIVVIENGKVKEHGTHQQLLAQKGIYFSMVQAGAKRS

[5] = molecular target: T2, ATP-dependent translocase ABCB1; experiment: TP_TRANSPORTER: inhibition of cyclosporin A transcellular transport by tariquidar at a concentration of 0.2uM in MDR1-expressing MDCKII cells; conditions: dog, mdck-ii
[6] = molecular target: T1, ATP-dependent translocase ABCB1; experiment: TP_TRANSPORTER: inhibition of cyclosporin A transcellular transport by carbamazepine at a concentration of 224uM in mdr1a-expressing LLC-PK1 cells; conditions: pig, llc-pk1, 224 µM
[7] = molecular target: T2, ATP-dependent translocase ABCB1; experiment: TP_TRANSPORTER: inhibition of cyclosporin A transcellular transport by carbamazapine 224 uM in MDR1-expressing LLC-PK1 cells; conditions: pig, llc-pk1, 224 µM
[8] = molecular target: T1, ATP-dependent translocase ABCB1; experiment: TP_TRANSPORTER: inhibition of cyclosporin A transcellular transport by PSC833 at a concentration of 30uM in mdr1a-expressing LLC-PK1 cells; conditions: pig, llc-pk1, 30 µM
[9] = molecular target: T1, ATP-dependent translocase ABCB1; experiment: TP_TRANSPORTER: inhibition of phenytoin transcellular transport by PSC833 at a concentration of 30uM in mdr1a-expressing LLC-PK1 cells; conditions: pig, llc-pk1, 30 µM
[10] = molecular target: T1, ATP-dependent translocase ABCB1; experiment: TP_TRANSPORTER: inhibition of levetiracetam transcellular transport by PSC833 at a concentration of 30uM in mdr1a-expressing LLC-PK1 cells; conditions: pig, llc-pk1, 30 µM
[11] = molecular target: T2, ATP-dependent translocase ABCB1; experiment: TP_TRANSPORTER: inhibition of cyclosporin A transcellular transport by PSC833 at a concentration of 30uM in MDR1-expressing MDCKII cells; conditions: dog, mdck-ii

Sequence of ATP-binding cassette sub-family C member 2 (Q92887 whole entry): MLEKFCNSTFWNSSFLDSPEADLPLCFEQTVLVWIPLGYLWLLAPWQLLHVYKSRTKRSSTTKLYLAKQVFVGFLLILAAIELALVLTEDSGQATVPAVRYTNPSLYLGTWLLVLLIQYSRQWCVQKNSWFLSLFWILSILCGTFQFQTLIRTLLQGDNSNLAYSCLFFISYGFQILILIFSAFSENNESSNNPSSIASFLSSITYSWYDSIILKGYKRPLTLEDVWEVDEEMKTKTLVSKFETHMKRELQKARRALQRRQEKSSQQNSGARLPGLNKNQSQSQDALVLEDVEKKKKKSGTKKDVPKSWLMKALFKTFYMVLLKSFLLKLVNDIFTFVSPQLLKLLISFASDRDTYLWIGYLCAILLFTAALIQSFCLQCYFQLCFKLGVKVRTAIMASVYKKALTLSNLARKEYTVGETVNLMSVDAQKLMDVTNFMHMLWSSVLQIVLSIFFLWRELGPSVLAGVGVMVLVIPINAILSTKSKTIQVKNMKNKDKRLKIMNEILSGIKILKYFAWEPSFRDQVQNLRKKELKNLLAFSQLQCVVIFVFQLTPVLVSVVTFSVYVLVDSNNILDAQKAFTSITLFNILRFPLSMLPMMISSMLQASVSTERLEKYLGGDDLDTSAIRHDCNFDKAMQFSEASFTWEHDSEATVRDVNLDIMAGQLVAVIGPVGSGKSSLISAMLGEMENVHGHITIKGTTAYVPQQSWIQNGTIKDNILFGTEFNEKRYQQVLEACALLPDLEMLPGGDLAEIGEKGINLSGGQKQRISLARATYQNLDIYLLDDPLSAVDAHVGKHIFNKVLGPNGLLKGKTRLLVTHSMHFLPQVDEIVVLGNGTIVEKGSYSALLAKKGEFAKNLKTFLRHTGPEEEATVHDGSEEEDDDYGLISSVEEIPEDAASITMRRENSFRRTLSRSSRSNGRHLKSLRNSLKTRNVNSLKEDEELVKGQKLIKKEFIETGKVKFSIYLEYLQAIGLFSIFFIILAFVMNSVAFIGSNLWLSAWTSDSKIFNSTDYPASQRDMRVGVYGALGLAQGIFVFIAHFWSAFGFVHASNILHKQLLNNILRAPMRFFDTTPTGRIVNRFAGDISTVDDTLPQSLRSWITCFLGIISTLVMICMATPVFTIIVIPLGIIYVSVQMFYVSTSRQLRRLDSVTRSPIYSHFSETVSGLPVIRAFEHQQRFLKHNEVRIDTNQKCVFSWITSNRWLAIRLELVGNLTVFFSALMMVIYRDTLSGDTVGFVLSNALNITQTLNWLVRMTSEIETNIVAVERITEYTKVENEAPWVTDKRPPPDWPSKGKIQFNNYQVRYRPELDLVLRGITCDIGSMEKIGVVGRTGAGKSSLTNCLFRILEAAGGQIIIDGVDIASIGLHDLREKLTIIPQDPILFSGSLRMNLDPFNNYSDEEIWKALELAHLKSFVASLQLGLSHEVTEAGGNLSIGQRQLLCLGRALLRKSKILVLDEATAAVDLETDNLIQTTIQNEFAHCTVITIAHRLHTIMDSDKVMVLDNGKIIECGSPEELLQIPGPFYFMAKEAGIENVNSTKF

SMILES	Activity [1]	Activity [2]	Activity [3]	Activity [4]	other results
CC[C@@H](C(N)=O)N1CCCC1=O	is not a substrate [-]	substrate [+]	is not a substrate [-]	is not a substrate [-]	
COc1cc2c(cc1OC)CN(CCc1ccc(NC(=O)c3cc(OC)c(OC)cc3NC(=O)c3cnc4ccccc4c3)cc1)CC2					Activity [5]: inhibitor [+]
NC(=O)N1c2ccccc2C=Cc2ccccc21 [CARBAMAZEPINE]		is not a substrate [-]	is not a substrate [-]	is not a substrate [-]	Activity [6]: is not an inhibitor [-]; Activity [7]: is not a inhibitor [-]
O=C1NC(=O)C(c2ccccc2)(c2ccccc2)N1 [PHENYTOIN]	substrate [+]	substrate [+]	is not a substrate [-]	is not a substrate [-]	
C/C=C/C[C@@H](C)C(=O)[C@H]1C(=O)N[C@@H](C(C)C)C(=O)N(C)CC(=O)N(C)[C@@H](CC(C)C)C(=O)N[C@@H](C(C)C)C(=O)N(C)[C@@H](CC(C)C)C(=O)N[C@@H](C)C(=O)N[C@H](C)C(=O)N(C)[C@@H](CC(C)C)C(=O)N(C)[C@@H](CC(C)C)C(=O)N(C)[C@@H](C(C)C)C(=O)N1C [VALSPODAR]					Activity [8]: inhibitor [+]; Activity [9]: inhibitor [+]; Activity [10]: inhibitor [+]; Activity [11]: inhibitor [+]
CC[C@]1(O)C[C@@H]2CN(CCc3c([nH]c4ccccc34)[C@@](C(=O)OC)(c3cc4c(cc3OC)N(C)[C@H]3[C@@](O)(C(=O)OC)[C@H](OC(C)=O)[C@]5(CC)C=CCN6CC[C@]43[C@@H]65)C2)C1 [VINBLASTINE]	substrate [+]				
